Experimental data reported in PubChem BioAssay.
Values without a mark were called inactive. Records with an inconclusive call do not appear. Calls of active or inactive are those of the source.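 The calls were made as follows, unless noted: active = inhibition over a set limit, the all-compound mean plus 3 SD, in both replicate runs; inconclusive = over that limit in just one replicate run; inactive = at or under that limit in both runs.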

Key:
[1] = OD615 S. cerevisiae growth inhibition, permissive medium, pilot counter-assay, permissive growth control for S. cerevisiae lifespan shortening project (AID 705;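 active = growth inhibition above 25% in both replicates, a cutoff set 3 SD above the mean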); conditions: OD615, 24 h, at 10 µM, active compounds read high
How it was run: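 Timing: 24 h exposure, 30 °C / Material: Saccharomyces cerevisiae strain carrying genetically modified DeaD replicative-lifespan system / Signal: OD at 615 nm / Compound: 10 µM single dose, 0.25% DMSO / Medium: SC raffinose/galactose permissive medium / Evaluation: reduction in yeast growth (OD615)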

[2] = Restrictive medium S. cerevisiae growth inhibition, OD615, pilot screen of yeast lifespan reduction project, restrictive growth control (AID 706;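 active = growth inhibition above a set limit, 3 SD over mean compound inhibition, in both replicates, cut at about 43% in these data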;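 also: modified DeaD lifespan yeast strain shifted to restrictive glucose medium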); conditions: OD615, 48 h, at 10 µM, active compounds read high
How it was run: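 System: Engineered S. cerevisiae DeaD strain | Detection: OD615 | Buffer or medium: CSMM-D glucose medium | Doses: 10 µM compound, 0.25% DMSO | Timing: 4 h pre-growth plus 48 h compound exposure, 30 °C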

[3] = viability gain of MRP-1-high H69AR cells under doxorubicin, pilot screen, MRP-1 activator project, CellTiter-Glo, duplicate (AID 807;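 active = viability increase at or above a cutoff of the median across tested compounds plus 3 SD, cut at about 8.5% in these data, passing the limit was not always enough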;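 also: compound pretreatment 18-22 h then 72 h combined with doxorubicin; 0% = doxorubicin alone and 100% = vehicle without doxorubicin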); conditions: H69AR viability with doxorubicin, CellTiter-Glo luminescence; at 10 µM; active compounds read high
[4] = growth suppression of beta-catenin knockout HCT116, pilot screen, human colon tumor cells (AID 823;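 active = cell viability at or below a set limit in both duplicate runs, the limit being the all-compound median minus 4 SD, cut at about 23% in these data, passing the limit was not always enough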;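 also: 0% = wells killed by 20 µM Hyamine and 100% = untreated DMSO cell wells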); conditions: CellTiter-Glo, 60 h, at 10 µM, active compounds read low
[5] = growth suppression of PTEN-deleted HCT116, pilot screen, cell-based, HCT116 clonal line, CellTiter-Glo (AID 824;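 active = viability at or below 27.92% in each of two runs, the all-compound median minus 4 SD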;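 also: 0% = 20 µM Hyamine control and 100% = vehicle cell control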); conditions: 60 h, at 10 µM, active compounds read low
[6] = inhibitors of the yeast RAM network, pilot screen, dse1pr::URA3 reporter, 5-FOA selection (AID 869);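 also: 0% = DMSO wells with no growth and 100% = 10 µM 1-NA-PP1 with full growth; RAM network block rescues cells from 5-FOA so hits raise OD615 growth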; conditions: S. cerevisiae dse1pr::URA3 5-FOA growth, OD615, 2 d; at 10 µM; active compounds read high; strain carries analog-sensitive mutant Cbk1 kinase
[7] = RAM signaling pathway blockade in yeast – S. cerevisiae, Pdr1DBD-CYC8 efflux-inhibited sensitized strain, primary screen (AID 1298;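 active = RAM network inhibition above 8.4% in each of two replicates, 3 SD over the compound average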;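 also: 0% = DMSO untreated cells without growth and 100% = 10 µM 1-NA-PP1 full growth; higher means more yeast growth rescued from 5-FOA killing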); conditions: S. cerevisiae cbk1-as DSE1-URA3 strain, 5-FOA growth OD615, 2 d; at 50 µM; active compounds read high

Which growth inhibition [1] does the source give for `CC(c1ccccc1F)n1cc(C(=O)NCc2ccncc2)nn1` (configuration not stated) here?
Its growth inhibition is -19.2%.

What about the growth inhibition [2] of the same compound?
Its growth inhibition is -8.25%.

What about the viability increase [3] of the same compound?
Its viability increase is -0.75%.

What about the viability [4] of the same compound?
The viability was 96.3%.

And the viability [5]?
Its viability is 94.9%.

What about the inhibition [6] of the same compound?
Its inhibition is 1.86%.

What about the RAM network inhibition [7] of the same compound?
The RAM network inhibition was 4.53%.

Which growth inhibition [1] does the source give for `Cc1nc2c3ccccc3n(CC#N)c(=O)n2n1` here?
The growth inhibition was -11.8%.

And the growth inhibition [2]?
Its growth inhibition is -5.63%.

And the viability increase [3]?
The viability increase was -3.78%.

What about the viability [4] of the same compound?
Its viability is 99.9%.

And the viability [5]?
Its viability is 95.8%.

And the inhibition [6]?
Its inhibition is 2.66%.

And the RAM network inhibition [7]?
The RAM network inhibition was 0.21%.

Which results are given for `COc1ccc(C(=O)Nc2cccc(C(C)=O)c2)cc1S(=O)(=O)N1CCOCC1`?
growth inhibition [1]: -23.9%; growth inhibition [2]: -18.5%; viability increase [3]: -1.76%; viability [4]: 92%; viability [5]: 96%; inhibition [6]: 2.08%; RAM network inhibition [7]: 2.08%

For `COc1ccc(N(CC(=O)Nc2ccc(C)cn2)S(=O)(=O)c2c(C)nn(C)c2C)cc1`, which growth inhibition [1] is on record?
Its growth inhibition is -17.5%.

And the growth inhibition [2]?
Its growth inhibition is -9.45%.

And the viability increase [3]?
Its viability increase is -1.95%.

And the viability [4]?
Its viability is 97.5%.

And the viability [5]?
The viability was 96.2%.

What about the inhibition [6] of the same compound?
The inhibition was 0.055%.

What about the RAM network inhibition [7] of the same compound?
Its RAM network inhibition is 5.27%.

Which growth inhibition [1] does the source give for `O=C1CCc2cc(S(=O)(=O)NC(C(=O)NCc3cccnc3)c3ccccc3)ccc2N1` (configuration not stated) here?
Its growth inhibition is -5.88%.

And the growth inhibition [2]?
The growth inhibition was 4.59%.

And the viability increase [3]?
The viability increase was -2.98%.

And the viability [4]?
Its viability is 100%.

What about the viability [5] of the same compound?
The viability was 98.3%.

What about the inhibition [6] of the same compound?
The inhibition was -0.185%.

What about the RAM network inhibition [7] of the same compound?
The RAM network inhibition was 3.79%.

For `CCCCS(=O)CC(COCc1ccccc1)OC(=O)CSc1nc(C)cc(C)n1` (configuration not stated), which growth inhibition [1] is on record?
The growth inhibition was -8.16%.

And the growth inhibition [2]?
Its growth inhibition is -22%.

What about the viability increase [3] of the same compound?
Its viability increase is -1.32%.

What about the viability [4] of the same compound?
The viability was 97.6%.

What about the viability [5] of the same compound?
The viability was 94.7%.

And the inhibition [6]?
The inhibition was 0.95%.

And the RAM network inhibition [7]?
Its RAM network inhibition is 3.07%.

Which growth inhibition [1] does the source give for `COC(=O)C1=C(O)CSC1=Nc1cccc(C(F)(F)F)c1` here?
Its growth inhibition is -1.75%.

And the growth inhibition [2]?
Its growth inhibition is 8.3%.

And the viability increase [3]?
The viability increase was -0.93%.

And the viability [4]?
Its viability is 101%.

And the viability [5]?
Its viability is 96.3%.

And the inhibition [6]?
Its inhibition is 0.625%.

What about the RAM network inhibition [7] of the same compound?
The RAM network inhibition was 3.1%.

What does the source list for `CC1CCN(S(=O)(=O)c2ccc(NC(=O)c3cccs3)cc2)CC1`?
growth inhibition [1]: -0.77%; growth inhibition [2]: 5.38%; viability increase [3]: -5.18%; viability [4]: 85.5%; viability [5]: 75.8%; inhibition [6]: 0.115%; RAM network inhibition [7]: 3.83%

Which results are given for `CCn1c(/C=N/n2cnnc2)nc2ccccc21`?
growth inhibition [1]: -6.04%; growth inhibition [2]: -5.67%; viability increase [3]: -0.75%; viability [4]: 96.8%; viability [5]: 92.8%; inhibition [6]: 1.56%; RAM network inhibition [7]: -0.99%

With `Cn1c(=O)oc2cc(S(=O)(=O)N3CCC(C(=O)N4CCN(c5ccccc5)CC4)CC3)ccc21` as the compound, how does the growth inhibition [1] read?
The growth inhibition was 0.31%.

And the growth inhibition [2]?
The growth inhibition was 3.94%.

What about the viability increase [3] of the same compound?
Its viability increase is -2.78%.

What about the viability [4] of the same compound?
The viability was 94.6%.

And the viability [5]?
Its viability is 93.1%.

And the inhibition [6]?
The inhibition was -0.21%.

What about the RAM network inhibition [7] of the same compound?
The RAM network inhibition was 7.13%.

With `COc1ccccc1N1CCN(CCCC(=O)c2ccc(F)cc2)CC1` as the compound, how does the growth inhibition [1] read?
Its growth inhibition is -11.5%.

And the growth inhibition [2]?
Its growth inhibition is 1.04%.

What about the viability increase [3] of the same compound?
Its viability increase is -0.78%.

And the viability [4]?
The viability was 80.6%.

And the viability [5]?
The viability was 88.9%.

What about the inhibition [6] of the same compound?
Its inhibition is 2.29%.

What about the RAM network inhibition [7] of the same compound?
Its RAM network inhibition is -0.89%.

With `COc1ccc(S(=O)(=O)N2CC(C)N(S(=O)(=O)c3ccc(OC)cc3)CC2C)cc1` (configuration not stated) as the compound, how does the growth inhibition [1] read?
The growth inhibition was -4.74%.

And the growth inhibition [2]?
Its growth inhibition is 0.035%.

What about the viability increase [3] of the same compound?
Its viability increase is -2.77%.

What about the viability [4] of the same compound?
Its viability is 93.2%.

And the viability [5]?
The viability was 102%.

And the inhibition [6]?
Its inhibition is 1.73%.

And the RAM network inhibition [7]?
Its RAM network inhibition is 5.94%.

Which growth inhibition [1] does the source give for `Clc1cc(NCc2cccs2)ccc1N1CCOCC1` here?
Its growth inhibition is -13.5%.

What about the growth inhibition [2] of the same compound?
The growth inhibition was -6.34%.

And the viability increase [3]?
The viability increase was -3.46%.

And the viability [4]?
Its viability is 78.9%.

What about the viability [5] of the same compound?
Its viability is 92%.

And the inhibition [6]?
Its inhibition is 1.17%.

And the RAM network inhibition [7]?
The RAM network inhibition was 4.21%.

Which results are given for `COc1ccccc1N1CCN(Cc2cc(Br)c(O)c3ncccc23)CC1`?
growth inhibition [1]: 96.8% (active); growth inhibition [2]: 98.6% (active); viability increase [3]: -6.58%; viability [4]: 6.37% (active); viability [5]: 6.17% (active); inhibition [6]: -0.8%; RAM network inhibition [7]: -1.73%

Which growth inhibition [1] does the source give for `Cc1ccc(C)c(N2CCN(CC(=O)Nc3ccc4[nH]c(=O)[nH]c4c3)CC2)c1` here?
Its growth inhibition is -13.7%.

And the growth inhibition [2]?
Its growth inhibition is -14.9%.

And the viability increase [3]?
The viability increase was -5.54%.

And the viability [4]?
The viability was 92.9%.

And the viability [5]?
Its viability is 89.1%.

And the inhibition [6]?
The inhibition was 0.03%.

And the RAM network inhibition [7]?
Its RAM network inhibition is 1.87%.

With `Cn1c(=O)oc2cc(S(=O)(=O)NCc3ccccn3)ccc21` as the compound, how does the growth inhibition [1] read?
Its growth inhibition is -20.9%.

And the growth inhibition [2]?
Its growth inhibition is -20.2%.

And the viability increase [3]?
The viability increase was 0.44%.

And the viability [4]?
The viability was 96.5%.

What about the viability [5] of the same compound?
Its viability is 101%.

What about the inhibition [6] of the same compound?
The inhibition was 3.3%.

What about the RAM network inhibition [7] of the same compound?
Its RAM network inhibition is 4.32%.
